Data from ChEMBL document CHEMBL5303300, “EUbOPEN Chemogenomics Library - Multiplex” (2023).
Several values for one entry are separate records, joined by “and”; a condition that tells them apart may be missing. Equal values may be shown once.

Test system: HEK-293T
Test: Multiplex assay against HEK293T
Format: toxicity, cell-based
Settings: human, number of replicates 2
Method in brief: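 Tubulin, mitochondrial-mass and membrane-permeability phenotypes are per cents of healthy-nucleus cells. Cells were gated by CellPathfinder machine learning into Hoechst high-intensity objects or normal cells, normal cells into healthy, pyknosed or fragmented nuclei, and pyknosed cells into mitotic or apoptotic. Before that, live cells stained at seeding with Hoechst33342, BioTracker Green Microtubule Cytoskeleton Dye, MitoTracker Red and Annexin V Alexa Fluor 680 were imaged on a CQ1 microscope at 37°C and 5% CO2 after compound addition.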

[1] = 12 h, 1 µM, compound concentration 1 uM
[2] = 12 h, 10 µM, compound concentration 10 uM
[3] = 24 h, 1 µM, compound concentration 1 uM
[4] = 24 h, 10 µM, compound concentration 10 uM
[5] = 48 h, 1 µM, compound concentration 1 uM
[6] = 48 h, 10 µM, compound concentration 10 uM

CN(C)CC#Cc1ccc2[nH]c3c(c2c1)-c1nc(N)ncc1CCC3
Population Apoptotic (%) [1]: 52% | Population Fragmented Nuclei (%) [1]: 2% and 4% | Population Healthy Nuclei (%) [1]: 81% and 82% | Population Hoechst High Intensity Objects (%) [1]: 11% and 14% | Population Membrane Permeable-Phenotype (%) [1]: 8% | Population Mitochondria Different-Phenotype (%) [1]: 31% and 24% | Population Mitotic Cells (%) [1]: 47% | Population Normal (%) [1]: 89% and 85% | Population Pyknosed Nuclei (%) [1]: 16% and 12% | Population Tubulin-Different-Phenotype (%) [1]: 96% | Total Cell Count [1]: 491 and 406 | Population Apoptotic (%) [2]: 52% and 44% | Population Fragmented Nuclei (%) [2]: 3% | Population Healthy Nuclei (%) [2]: 73% | Population Hoechst High Intensity Objects (%) [2]: 12% | Population Membrane Permeable-Phenotype (%) [2]: 5% and 4% | Population Mitochondria Different-Phenotype (%) [2]: 28% and 23% | Population Mitotic Cells (%) [2]: 47% and 55% | Population Normal (%) [2]: 87% | Population Pyknosed Nuclei (%) [2]: 22% and 23% | Population Tubulin-Different-Phenotype (%) [2]: 93% and 96% | Total Cell Count [2]: 350 and 360 | Population Apoptotic (%) [3]: 50% and 63% | Population Fragmented Nuclei (%) [3]: 6% and 8% | Population Healthy Nuclei (%) [3]: 83% and 80% | Population Hoechst High Intensity Objects (%) [3]: 11% | Population Membrane Permeable-Phenotype (%) [3]: 14% and 19% | Population Mitochondria Different-Phenotype (%) [3]: 11% and 8% | Population Mitotic Cells (%) [3]: 49% and 36% | Population Normal (%) [3]: 88% | Population Pyknosed Nuclei (%) [3]: 9% and 11% | Population Tubulin-Different-Phenotype (%) [3]: 97% and 95% | Total Cell Count [3]: 646 and 621 | Population Apoptotic (%) [4]: 50% and 55% | Population Fragmented Nuclei (%) [4]: 3% and 5% | Population Healthy Nuclei (%) [4]: 75% and 77% | Population Hoechst High Intensity Objects (%) [4]: 16% and 11% | Population Membrane Permeable-Phenotype (%) [4]: 8% and 5% | Population Mitochondria Different-Phenotype (%) [4]: 12% and 9% | Population Mitotic Cells (%) [4]: 50% and 44% | Population Normal (%) [4]: 83% and 88% | Population Pyknosed Nuclei (%) [4]: 20% and 16% | Population Tubulin-Different-Phenotype (%) [4]: 88% and 94% | Total Cell Count [4]: 381 and 452 | Population Apoptotic (%) [5]: 54% and 48% | Population Fragmented Nuclei (%) [5]: 17% | Population Healthy Nuclei (%) [5]: 78% and 77% | Population Hoechst High Intensity Objects (%) [5]: 13% and 9% | Population Membrane Permeable-Phenotype (%) [5]: 34% and 42% | Population Mitochondria Different-Phenotype (%) [5]: 0% | Population Mitotic Cells (%) [5]: 45% and 51% | Population Normal (%) [5]: 86% and 90% | Population Pyknosed Nuclei (%) [5]: 4% | Population Tubulin-Different-Phenotype (%) [5]: 85% and 83% | Total Cell Count [5]: 1491 and 1520 | Population Apoptotic (%) [6]: 47% and 50% | Population Fragmented Nuclei (%) [6]: 8% and 6% | Population Healthy Nuclei (%) [6]: 71% and 79% | Population Hoechst High Intensity Objects (%) [6]: 20% and 18% | Population Membrane Permeable-Phenotype (%) [6]: 9% and 11% | Population Mitochondria Different-Phenotype (%) [6]: 1% and 0% | Population Mitotic Cells (%) [6]: 52% and 49% | Population Normal (%) [6]: 79% and 81% | Population Pyknosed Nuclei (%) [6]: 19% and 13% | Population Tubulin-Different-Phenotype (%) [6]: 93% and 90% | Total Cell Count [6]: 505 and 520

Br.Cc1cccc(C2CN(C)CCc3c2cc(O)c(O)c3Cl)c1 (configuration not stated)
Population Apoptotic (%) [1]: 15% and 42% | Population Fragmented Nuclei (%) [1]: 4% and 3% | Population Healthy Nuclei (%) [1]: 87% and 86% | Population Hoechst High Intensity Objects (%) [1]: 9% and 4% | Population Membrane Permeable-Phenotype (%) [1]: 3% and 2% | Population Mitochondria Different-Phenotype (%) [1]: 11% and 15% | Population Mitotic Cells (%) [1]: 84% and 57% | Population Normal (%) [1]: 90% and 95% | Population Pyknosed Nuclei (%) [1]: 8% and 10% | Population Tubulin-Different-Phenotype (%) [1]: 50% | Total Cell Count [1]: 707 and 682 | Population Apoptotic (%) [2]: 52% and 53% | Population Fragmented Nuclei (%) [2]: 3% and 4% | Population Healthy Nuclei (%) [2]: 88% and 81% | Population Hoechst High Intensity Objects (%) [2]: 8% and 7% | Population Membrane Permeable-Phenotype (%) [2]: 1% and 2% | Population Mitochondria Different-Phenotype (%) [2]: 27% and 22% | Population Mitotic Cells (%) [2]: 47% and 46% | Population Normal (%) [2]: 91% and 92% | Population Pyknosed Nuclei (%) [2]: 7% and 14% | Population Tubulin-Different-Phenotype (%) [2]: 63% and 57% | Total Cell Count [2]: 523 and 513 | Population Apoptotic (%) [3]: 36% and 32% | Population Fragmented Nuclei (%) [3]: 5% | Population Healthy Nuclei (%) [3]: 89% | Population Hoechst High Intensity Objects (%) [3]: 7% and 8% | Population Membrane Permeable-Phenotype (%) [3]: 3% and 1% | Population Mitochondria Different-Phenotype (%) [3]: 3% and 5% | Population Mitotic Cells (%) [3]: 63% and 68% | Population Normal (%) [3]: 92% and 91% | Population Pyknosed Nuclei (%) [3]: 4% and 5% | Population Tubulin-Different-Phenotype (%) [3]: 28% and 35% | Total Cell Count [3]: 1088 and 1072 | Population Apoptotic (%) [4]: 26% and 51% | Population Fragmented Nuclei (%) [4]: 7% and 5% | Population Healthy Nuclei (%) [4]: 87% and 89% | Population Hoechst High Intensity Objects (%) [4]: 7% | Population Membrane Permeable-Phenotype (%) [4]: 2% and 3% | Population Mitochondria Different-Phenotype (%) [4]: 11% and 10% | Population Mitotic Cells (%) [4]: 73% and 48% | Population Normal (%) [4]: 92% | Population Pyknosed Nuclei (%) [4]: 4% and 5% | Population Tubulin-Different-Phenotype (%) [4]: 53% and 49% | Total Cell Count [4]: 768 and 746 | Population Apoptotic (%) [5]: 7% and 15% | Population Fragmented Nuclei (%) [5]: 16% and 12% | Population Healthy Nuclei (%) [5]: 80% and 84% | Population Hoechst High Intensity Objects (%) [5]: 12% and 10% | Population Membrane Permeable-Phenotype (%) [5]: 6% and 4% | Population Mitochondria Different-Phenotype (%) [5]: 0% and 1% | Population Mitotic Cells (%) [5]: 92% and 84% | Population Normal (%) [5]: 87% and 89% | Population Pyknosed Nuclei (%) [5]: 2% and 3% | Population Tubulin-Different-Phenotype (%) [5]: 15% and 19% | Total Cell Count [5]: 2930 and 2368 | Population Apoptotic (%) [6]: 10% and 21% | Population Fragmented Nuclei (%) [6]: 12% | Population Healthy Nuclei (%) [6]: 84% | Population Hoechst High Intensity Objects (%) [6]: 11% | Population Membrane Permeable-Phenotype (%) [6]: 9% and 6% | Population Mitochondria Different-Phenotype (%) [6]: 0% and 1% | Population Mitotic Cells (%) [6]: 89% and 78% | Population Normal (%) [6]: 88% | Population Pyknosed Nuclei (%) [6]: 2% | Population Tubulin-Different-Phenotype (%) [6]: 22% and 26% | Total Cell Count [6]: 1797 and 1636
